Screening data (PubChem)
Most compounds without a hit are left out; they make up all but 2.9% or so of the library.
HSP90 inh: HSP90 refolding inhibition in rabbit reticulocyte lysate; luciferase refolding luminescence, 3 h; inhibition, % at 5.6 µM; actives 0.91% (n = 290,000); AID 1789;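 active = inhibition above the screen-wide mean plus 3 SD, computed separately per campaign, cut at about 16% in these data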;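 note: 0% = DMSO wells and 100% = 60 µM geldanamycin wells; inhibitors lower the luminescence because luciferase stays unfolded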
SENP1 FRET inh: SENP1 (human) catalytic domain inhibition | actives 0.21% (n = 360,000) | inhibition, % at 10 µM | recombinant SENP1 catalytic domain, CyPet-SUMO1-YPet FRET cleavage | Q9P0U3;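 active = inhibition at least 30% at 10 µM, raw YFP signal under a set limit, fluorescence ratio 0.5 to 1.5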;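 note: 0% = enzyme with DMSO and 100% = no enzyme wells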
Target sequence (Q9P0U3 419-644 limits assumed): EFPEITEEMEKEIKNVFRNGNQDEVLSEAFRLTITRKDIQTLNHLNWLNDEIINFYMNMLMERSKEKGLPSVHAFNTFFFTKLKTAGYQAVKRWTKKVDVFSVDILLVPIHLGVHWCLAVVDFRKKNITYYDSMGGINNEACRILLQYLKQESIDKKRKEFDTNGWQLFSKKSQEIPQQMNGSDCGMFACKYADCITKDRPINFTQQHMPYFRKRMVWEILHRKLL
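Assay system: hSENP1 catalytic domain, recombinant. Amount: SENP1 enzyme, 20 pM final. Schedule: 50 min reaction, RT, dark. Technique: FRET, CFP and YFP emission. Control set: no-enzyme wells low, DMSO-plus-enzyme wells high control.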
SENP8 block-1: SENP8 protease inhibition. purified SENP8, Z-RLRGG-aminoluciferin cleavage, luminescence. Q96LD8. inhibition, % at 10 µM. AID 2540. actives 1.2% (n = 330,000); in the data active = inhibition above about 50%
Target sequence (Q96LD8 whole entry, looked up): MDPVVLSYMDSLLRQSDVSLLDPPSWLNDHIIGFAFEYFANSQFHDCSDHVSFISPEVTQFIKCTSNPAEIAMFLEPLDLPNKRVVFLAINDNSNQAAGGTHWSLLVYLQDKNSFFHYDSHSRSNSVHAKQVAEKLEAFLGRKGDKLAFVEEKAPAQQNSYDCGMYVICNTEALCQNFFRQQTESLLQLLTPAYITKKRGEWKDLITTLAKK
SENP6 inh: inhibitors of human SENP6 protease; AID 2599; Recombinant SENP6 catalytic domain, aminoluciferin luminescence; actives 1.8% (n = 330,000); inhibition, % at 10 µM;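 active = inhibition above about 50% at the single tested dose, limit read from the data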;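 note: plate controls were DMSO wells with enzyme for no effect and DMSO wells lacking enzyme for full effect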
SENP7 inh: blocks the human protease SENP7. Q9BQF6. recombinant SENP7, Z-RLRGG-aminoluciferin luminescence, 40 min. inhibition, % at 5 µM. actives 1.5% (n = 330,000). AID 434973;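 active = inhibition above about 50% at the single test dose, limit read from the data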;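 note: plate controls were DMSO with enzyme for no effect and no enzyme buffer wells for full effect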
SENP8 block-2: blocks human SENP8 cleavage of Nedd8 substrate; Q96LD8; recombinant SENP8, Nedd8 substrate fluorescence; inhibition, % at 20 µM; actives 0.64% (n = 360,000); AID 602440; in the data active = inhibition mostly above about 40%, no sharp cut-off; inactive = mostly below about 27%
SENP8 confirm: confirmation of human SENP8 protease inhibitors | shares compounds with SENP7 inh | Recombinant SENP8, Z-RLRGG-aminoluciferin luminescence, 60 min | inhibition, % at 12.5 µM | actives 40% (n = 6,200);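 active = mean inhibition across replicates above about 50%, limit read from the data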
SENP6 conf: human SENP6 inhibition, confirmed | shares compounds with SENP7 inh | recombinant SENP6, Z-RLRGG-aminoluciferin luminescence | inhibition, % at 12.5 µM | actives 58% (n = 6,200) | AID 488915
SENP7 confirm: human SENP7 inhibition, confirmed; inhibition, % at 12.5 µM; shares compounds with SENP7 inh; recombinant SENP7, Z-RLRGG-aminoluciferin luminescence, 40 min; actives 69% (n = 6,200)
Casp3 SENP sel: selectivity test for SENP inhibitors: human caspase-3 inhibition; shares compounds with SENP7 inh; purified caspase-3, Z-DEVD-aminoluciferin luminescence, 60 min; inhibition, % at 12.5 µM; actives 60% (n = 6,200); AID 488918;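 active = mean inhibition above about 50%, limit read from the data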;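 note: plate controls were enzyme with DMSO for no effect and wells without caspase-3 for full effect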
Target sequence (P42574 28-227 limits assumed): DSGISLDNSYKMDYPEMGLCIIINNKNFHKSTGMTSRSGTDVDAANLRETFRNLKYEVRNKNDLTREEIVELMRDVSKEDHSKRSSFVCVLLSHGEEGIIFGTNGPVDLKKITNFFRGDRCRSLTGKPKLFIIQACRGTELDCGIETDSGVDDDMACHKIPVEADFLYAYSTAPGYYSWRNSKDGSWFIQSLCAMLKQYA
SENP luc ctr: luminescence interference (SENP counter-screen); shares compounds with SENP7 inh; Pre-incubated SENP8/Z-RLRGG-aminoluciferin, luciferase luminescence interference; inhibition, % at 12.5 µM; actives 39% (n = 6,200);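 active = mean inhibition above about 50% when retested at one dose, limit read from the data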;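 note: plate controls were DMSO wells with completed reaction for no effect and substrate without enzyme for full effect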
An asterisk follows results filed as active; i = inactive; . = not tested or not shown.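 Rule for the calls, unless noted: active = mean inhibition above about 50% in the one-dose retest (limit read from the data); inactive = the rest.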

SMILES	HSP90 inh	SENP1 FRET inh	SENP8 block-1	SENP6 inh	SENP7 inh	SENP8 block-2	SENP8 confirm	SENP6 conf	SENP7 confirm	Casp3 SENP sel	SENP luc ctr
CCCCCCN1C[C@@H](O)[C@H](n2cc(COC(=O)c3ccccc3)nn2)C[C@@H]1c1ccccc1	.	-1.1	.	.	.	-12.5	.	.	.	.	.
COc1ccc2nc(NC(=O)c3c(C)noc3C)sc2c1	.	0.1	73.4*	78.5*	82.6*	i	82.9*	80.7*	96.8*	88.4*	65.4*
COc1ccc(-c2nc(-c3cccnc3)no2)cc1	7.9	1.1	67.1*	77.2*	84.3*	-2.0	77.5*	78.0*	96.0*	86.5*	47.9
CCOC(=O)Cn1nc(C)n(-c2ccccc2)c1=O	-0.9	-0.5	4.9	-11.3	0.2	3.2	.	.	.	.	.
Cc1ccc(-c2nc3ccccc3[nH]2)s1	5.8	58.6*	92.8*	97.0*	97.2*	-482.8	95.9*	96.2*	100.3*	96.3*	95.0*
COc1ccc(C2=NN(S(C)(=O)=O)C(c3cccs3)C2)cc1 (stereo not given)	0.1	0.3	30.2	-9.6	45.6	11.4	.	.	.	.	.
c1ccc(-c2noc(-c3cccnc3)n2)cc1	-3.6	-0.1	58.2*	76.0*	6.8	12.0	2.6	60.3*	88.2*	77.4*	15.5
O=C(CN1CCN(c2ccccc2O)CC1)Nc1ccnn1C1CCCC1	.	-2.7	-6.5	-4.0	5.5	-3.0	.	.	.	.	.
C=CCNC1=C(Cl)C(=O)c2ccccc2C1=O	4.2	-3.7	20.6	59.0*	16.6	72.0*	20.5	50.0*	18.8	31.0	8.8
Cc1c2cc(O)c(=O)cc-2oc2cc(O)c(O)cc12	3.3	-13.9	7.7	15.7	2.4	-166.2	.	.	.	.	.
CCCCC[C@@H]1[C@H]2[C@H]3C(=O)N(c4ccccc4)C(=O)[C@H]3CC(=O)[C@H]2[C@H](c2ccccc2)N1S(=O)(=O)c1ccc(C)cc1	.	-17.7	.	.	.	9.3	.	.	.	.	.
COc1ccc(S(=O)(=O)NCCC(C)C)cc1OC	2.8	-1.5	-8.1	-5.4	88.4*	-4.3	14.2	12.8	9.0	1.8	2.8
CC1(C)C2C/C(=N\O)C(C)(/[N+]([O-])=C/c3cccc([N+](=O)[O-])c3)CC21 (stereo not given)	-4.0	0.9	5.0	-24.4	-2.4	6.3	.	.	.	.	.
COc1ccc(C(=O)c2c(C(F)(F)F)oc3c2C(=O)c2ccccc2C3=O)cc1	13.2	3.5	47.4	70.2*	26.7	81.4*	27.3	69.6*	15.4	71.8*	-5.6
Cc1ccc(-n2c(C)nnc2SCC(=O)N(C)c2c(N)n(Cc3ccccc3)c(=O)[nH]c2=O)cc1	.	-1.0	-9.2	-20.0	-10.3	4.4	.	.	.	.	.
Clc1ccccc1Nc1nc(-c2cccnc2)cs1	6.5	1.8	73.6*	87.9*	82.8*	19.8	88.9*	85.5*	96.7*	66.0*	53.0*
C/C(=N\NC(=O)c1cc2c(s1)CCC(C)C2)c1ccc[nH]1 (stereo not given)	.	-4.9	5.1	6.5	69.7*	-272.9	-11.4	1.9	81.2*	58.8*	12.7
c1cc2c3c(cccc3c1)C(N1CCOCC1)=N2	1.2	-36.5	44.7	76.3*	10.6	-61.4	9.0	5.6	3.2	0.8	1.2
CC(C)(C)OC(=O)C[C@@H]1C/C=C\C[C@@H](CC(=O)N(CCO)Cc2ccccc2)C(=O)N2CCC[C@@H]2COC1=O	.	2.7	-3.2	1.8	-2.0	22.1	.	.	.	.	.
CCc1cc(C(=O)NNC(=S)Nc2cccc(C)c2)cs1	-1.6	0.3	39.1	74.5*	56.1*	12.6	25.2	24.8	7.9	8.7	18.6
O=S(=O)(c1ccccc1)N(CC(O)CN1CCOCC1)c1ccccc1 (stereo not given)	-3.0	2.3	76.8*	-12.1	-9.4	9.7	10.6	9.7	7.5	-2.1	-5.4
COc1ccc(-c2cc(=O)n(-c3nc4ccccc4[nH]3)[nH]2)cc1	-2.1	-93.6	86.6*	91.3*	34.4	-63.5	-3.9	92.3*	100.9*	95.7*	54.5*
O=C(N/N=C/c1ccc([N+](=O)[O-])cc1)c1[nH]ncc1Br	-1.1	-1.3	72.5*	85.6*	84.8*	20.3	-4.0	9.1	48.4	88.2*	15.1
Brc1ccc(/C=N/Nc2ccccn2)cc1	2.3	0.8	32.8	1.4	64.6*	24.4	-3.8	42.6	85.9*	39.8	0.6
Cc1nn(Cc2ccccc2)c(Cl)c1/C=C/C(=O)OC(C(=O)NC(N)=O)C(C)C (stereo not given)	3.5	1.7	-1.7	-17.0	-0.5	1.1	.	.	.	.	.
SMILES	HSP90 inh	SENP1 FRET inh	SENP8 block-1	SENP6 inh	SENP7 inh	SENP8 block-2	SENP8 confirm	SENP6 conf	SENP7 confirm	Casp3 SENP sel	SENP luc ctr
COc1ccc(-n2nnnc2CNC(=O)C(=O)c2c(C)[nH]c3ccccc23)cc1	.	-4.6	-9.0	0.6	-0.6	23.4	.	.	.	.	.
O=C(CSc1nc(C2CC2)nc2ccccc12)N1CCc2ccccc21	.	-2.6	.	.	.	10.4	.	.	.	.	.
CN=CC1=C(O)c2ccccc2C1=O	0.7	0.1	2.2	0.6	-4.2	2.1	.	.	.	.	.
COC(=O)c1cncc(C)c1	-2.2	0.6	1.2	-2.1	2.3	21.0	.	.	.	.	.
Cc1ccc(C(=O)O/N=C(\N)c2nonc2N)cc1	-1.3	3.3	97.2*	97.5*	100.9*	3.9	97.8*	98.3*	101.4*	97.2*	97.2*
C#CCNc1c2c(nc3ncnn13)CC(C)CC2 (stereo not given)	2.7	2.3	2.0	-9.6	2.7	22.4	.	.	.	.	.
COc1ccc(C=CC(=O)c2ccc([N+](=O)[O-])cc2)cc1	.	6.5	.	.	.	5.3	.	.	.	.	.
Nc1ccc(/C=C/C(=O)c2ccco2)cc1	-0.7	-22.6	-12.1	-3.6	3.6	-113.6	.	.	.	.	.
O=C(Nc1ccc(NC(=O)c2ccco2)nc1)c1ccccn1	10.6	1.0	24.5	54.1*	50.7*	5.5	-6.4	35.7	74.5*	80.5*	31.5
COc1ccc2c(c1)CC/C(=C\Nc1ccc3c(c1)OCO3)C2=O	5.5	-22.8	61.1*	60.9*	53.7*	-103.7	3.3	59.6*	48.8	10.4	13.6
O=C(c1cc(Cl)ccc1OCc1ccccc1)N1CCOCC1	-3.0	-0.3	2.9	-2.4	2.9	-1.1	.	.	.	.	.
